Activity calls are given as the source filed them. The rule behind the calls is not given here.
What was measured:
[1] = Ethanol interaction ratio (EIR) of the compound.; type: ADME
Method in brief: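 Ratio computed as rat rotorod ED50 for drug given with ethanol (mg/kg) divided by the SSD minimum effective dose (mg/kg), both orally. The SSD MED is the lowest dose (N=8/dose) giving a significant rise (p < 0.05, Student's t test) in mean shocks taken versus vehicle in the rat shock-induced suppression of drinking test.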

[2] = species on record: Rattus norvegicus; assay: Compound was tested for activity against ethanol-induced impairment of rotarod performance in rat.; type: functional
[3] = system: Rattus norvegicus; assay: Compound was tested in vivo for activity to induce sedation or ataxia in rat using rotarod test; type: functional
[4] = system: Rattus norvegicus; assay: Minimum effective dose (po) tested for its anxiolytic activity in rat using the shock-induced suppression of drinking (SSD) test.; type: functional; conditions: read-out: MED
Method in brief: (§1)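 Rats (n = 8 per dose) were dosed orally at one or more levels and then run in the shock-induced suppression of drinking conflict test. MED is the dose producing a significant rise (p < 0.05, Student's t test) in mean shocks accepted relative to vehicle-treated controls.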

[5] = system: Monkey; assay: Compound was tested for activity using primate conflict test in monkey.; type: functional; conditions: Cercopithecidae, in Primates; read-out: MED
[6] = system: Rattus norvegicus; assay: Compound was tested in vivo for antagonistic activity against metrazole-induced convulsions in rat; type: functional
[7] = species on record: Rattus norvegicus; assay: Sedative liability index (SLI) to indicate the separation between the anxiolytic and ataxic doses in rats; type: functional
Method in brief: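 Ratio computed as rat rotorod ED50 (mg/kg) divided by the SSD minimum effective dose (mg/kg), with both given orally. The SSD MED is the lowest dose (N=8/dose) giving a significant increase (p < 0.05, Student's t test) in mean shocks taken over vehicle control in the rat shock-induced suppression of drinking test.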

[8] = target: T1, GABA-A receptor; anion channel (Rattus norvegicus) (UniProt O09028+P15431+P18506+P18508+P19969+P20236+P23574+P23576+P28471+P28473+P30191+P62813+P63079+P63138+Q91ZM7+Q9ES14); assay: Displacement of [3H]flunitrazepam from GABA-A benzodiazepine receptor of rat cerebral cortex at 50 nM; type: tissue-based
Method in brief: (§2)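 Rat cerebral cortex membranes were incubated with [3H]flunitrazepam in the presence of the test agent at a single concentration (nM), run in triplicate with under 7% variation between values. Binding is reported as % inhibition of [3H]flunitrazepam binding.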

[9] = target: GABA-A receptor; anion channel; assay: (§3) Inhibition of [3H]flunitrazepam binding to GABA-A benzodiazepine receptor of rat cerebral cortex; type: tissue-based
[10] = system: Rattus norvegicus; assay: Minimum effective dose (ip) tested for its anxiolytic activity in rat using the shock-induced suppression of drinking (SSD) test; NS is No Significant activity at […]; type: functional, organism-based
Method in brief: (§4)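 Shock-induced suppression of drinking (Vogel-type conflict) in rats, with compounds given intraperitoneally at one or more dose levels, 8 rats per dose. MED is the lowest dose giving a significant increase (p < 0.05, Student's t test) in the mean number of shocks taken versus vehicle control.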

[11] = target: GABA-A receptor; anion channel; assay: as §3; type: tissue-based; remark: listed apart in the source
Method in brief: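 [3H]Flunitrazepam displacement from rat cerebral cortex benzodiazepine receptors, run in triplicate with under 7% variation between values. IC50 is the concentration (nM) giving half-maximal inhibition of binding, determined from three or more concentrations.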

[12] = system: Rattus norvegicus; assay: Minimum effective dose (po) tested for its anxiolytic activity in rat using the shock-induced suppression of drinking (SSD) test; NS is No Significant activity at 100 MG/kG; type: functional, organism-based; conditions: 100 M; method in brief: as §1
[13] = target: T1, GABA-A receptor; anion channel (Rattus norvegicus); assay: Displacement of [3H]flunitrazepam from GABA-A benzodiazepine receptor of rat cerebral cortex at 500 nM; type: tissue-based; method in brief: as §2
[14] = system: Rattus norvegicus; assay: Minimum effective dose (po) tested for its anxiolytic activity in rat using the shock-induced suppression of drinking (SSD) test; NS is No Significant activity at […]; type: functional, organism-based; method in brief: as §1
[15] = system: GABA-A receptor; anion channel; assay: Inhibition of [3H]flunitrazepam binding to GABA-A benzodiazepine receptor of rat cerebral cortex (Not Significant at 5000 nM); type: tissue-based; method in brief: as §2
[16] = system: Rattus norvegicus; assay: Minimum effective dose (ip) tested for its anxiolytic activity in rat using the shock-induced suppression of drinking (SSD) test; NS is No Significant activity at 5 mg/Kg; type: functional, organism-based; method in brief: as §4
[17] = species on record: Rattus norvegicus; assay: Compound was tested for activity against ethanol-induced impairment of rota rod performance in rat.; type: functional
[18] = target: GABA-A receptor; anion channel; assay: Inhibition of [3H]flunitrazepam binding to GABA-A benzodiazepine receptor of rat cortex
[19] = target: GABA-A receptor; anion channel; assay: Inhibition of [3H]flunitrazepam binding to GABA-A benzodiazepine receptor of rat cerebellum; type: tissue-based
[20] = system: Rattus norvegicus; assay: Minimum effective dose (ip) tested for its anxiolytic activity in rat using the shock-induced suppression of drinking (SSD) test; NS is No Significant activity at 25 mg/Kg; type: functional, organism-based; method in brief: as §4
[21] = target: T1, GABA-A receptor; anion channel (Rattus norvegicus); assay: Displacement of [3H]flunitrazepam from GABA-A benzodiazepine receptor of rat cerebral cortex at 800 nM; type: tissue-based; method in brief: as §2
[22] = system: Rattus norvegicus; assay: Minimum effective dose (po) tested for its anxiolytic activity in rat using the shock-induced suppression of drinking (SSD) test; NS is No Significant activity at 50 mg/Kg; type: functional, organism-based; method in brief: as §1
[23] = target: T1, GABA-A receptor; anion channel (Rattus norvegicus); assay: Displacement of [3H]flunitrazepam from GABA-A benzodiazepine receptor of rat cerebral cortex at 5000 nM; type: tissue-based; method in brief: as §2
[24] = system: Rattus norvegicus; assay: Minimum effective dose (ip) tested for its anxiolytic activity in rat using the shock-induced suppression of drinking (SSD) test; NS is No Significant activity at 160 mg/Kg; type: functional, organism-based; method in brief: as §4

## CN1C(=O)CN=C(c2ccccc2)c2cc(Cl)ccc21 [DIAZEPAM]
[1]
  EIR: 0.5
[2]
  ED50: 2.5 mg/kg
[3]
  ED50: 10.2 mg/kg
[4]
  minimal effective dose: 5 mg/kg
[5]
  minimal effective dose: 1.6 mg/kg
[6]
  ED50: 8.4 mg/kg
[7]
  SLI: 2

## C=CCNC(=O)c1c(C)nc2c(cnn2CCCCC)c1N
[8]
  inhibition: 0%
[4]
  minimal effective dose: 50 mg/kg

## CCCCCn1ncc2c(N)c(C(=O)OCC)c(CC)nc21
[9]
  IC50: 302 nM
[10]
  MED: inactive

## C#CCCCn1ncc2c(N)c(C(=O)NCC=C)cnc21
[4]
  minimal effective dose: 6.3 mg/kg
[11]
  IC50: 9.3 nM

## C=CCOC(=O)c1cnc2c(cnn2CCCCC)c1N
[12]
  MED: inactive
[9]
  IC50: 16 nM

## CCCCCn1ncc2c(N)c(C(=O)OCC)c(C(C)C)nc21
[13]
  inhibition: 54%
[14]
  MED: inactive

## CCCNc1c(C(=O)OCC)c(C)nc2c1cnn2CC
[15]
  IC50: Not Active
[16]
  MED: inactive

## C=CCNC(=O)c1cnc2c(cnn2CCC#CC)c1N
[1]
  EIR: 3.9
[9]
  IC50: 81 nM
[3]
  ED50: 25.1 mg/kg
[4]
  minimal effective dose: 0.8 mg/kg
[5]
  minimal effective dose: 3.1 mg/kg
[17]
  ED50: 3.1 mg/kg
[6]
  ED50: 1 mg/kg
[18]
  IC50: 81 nM
[7]
  SLI: 31.4
[19]
  IC50: 19 nM

## CCOC(=O)c1c(C)nc2c(cnn2CC)c1N(C)C
[20]
  MED: inactive
[21]
  inhibition: 13%

## CCCCCn1ncc2c(N)c(C(=O)NCCCC)c(C)nc21
[22]
  MED: inactive
[23]
  inhibition: 31%

## CCOC(=O)c1cc2cnn(CC)c2nc1C
[23]
  inhibition: 14%
[24]
  NS: inactive
